Measurements reported in ChEMBL document CHEMBL3259606, “Discovery of novel inhibitors targeting the macrophage migration inhibitory factor via structure-based virtual screening and bioassays” (J Med Chem, 2014).
The source made the active and inactive calls. The rule behind the calls is not given here.

Experiments:
[1] = biological target: T1, Macrophage migration inhibitory factor (Homo sapiens) (UniProt P14174); test: (§1) Inhibition of recombinant MIF (unknown origin)-mediated glucocorticoid overriding activity in LPS-stimulated mouse RAW264.7 cells assessed as inhibition of dexamethasone-induced intracellular TNF-alpha production at 20 uM preincubated for 30 mins followed by LPS challenge measured at 4 hrs by ELISA relative to control; assay type: cell-based
T1 sequence (whole entry): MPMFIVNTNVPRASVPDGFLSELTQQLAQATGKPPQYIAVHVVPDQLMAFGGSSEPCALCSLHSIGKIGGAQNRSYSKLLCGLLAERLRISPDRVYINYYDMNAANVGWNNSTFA
Summary of the method: (§2)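 RAW 264.7 cells, 5 × 10^4/well in triplicate, pretreated 30 min with dexamethasone (0.1 μM) plus recombinant MIF (0.2 μM) with or without compound, then stimulated with LPS (0.1 μg/mL). TNF-α in supernatant by sandwich ELISA at 4 h; NO in supernatant by Griess reagent at 16 h. Mean ± SD, n = 3, three independent experiments.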

RAW264.7 = test: Antiinflammatory activity in mouse RAW264.7 cells assessed as inhibition of LPS-induced nitrite production at 40 uM after 24 hrs by Griess assay; assay type: functional, cell-based
Summary of the method: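 RAW 264.7 macrophages (DMEM, 5% heat-inactivated FBS, 37 °C, 5% CO2) incubated 24 h with 0.1 μg/mL LPS with or without compound; nitrite in supernatant by Griess reagent. Mean ± SD, n = 3, representative of three independent experiments.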

[2] = biological target: T1, Macrophage migration inhibitory factor (Homo sapiens); test: as §1, with “intracellular nitric oxide” for “intracellular TNF-alpha”, “at 16” for “at 4”, “by Griess assay” for “by ELISA”; assay type: cell-based; summary of the method: as §2
[3] = biological target: T1, Macrophage migration inhibitory factor (Homo sapiens); test: Inhibition of recombinant MIF (unknown origin)-induced ERK1/2 phosphorylation in mouse RAW264.7 cells at 20 uM preincubated for 30 mins followed by protein addition measured after 20 mins by Western blot analysis relative to control; assay type: cell-based
Summary of the method: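 RAW 264.7 cells given compound 30 min before MIF (0.1 μg/mL). Lysates taken 20 min after stimulation, separated on 12% SDS-PAGE and immunoblotted for phospho-ERK1/2 and total ERK1/2 (loading control), ECL detection. Densitometry expressed as % of MIF-alone band intensity.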

[4] = biological target: T1, Macrophage migration inhibitory factor (Homo sapiens); test: (§3) Inhibition of recombinant human MIF tautomerase activity expressed in Escherichia coli using L-dopachrome methyl ester as substrate incubated for 30 mins prior to substrate addition measured for 3 mins
[5] = biological target: T2, Macrophage migration inhibitory factor (Homo sapiens, UniProt P14174); test: as §3
T2 sequence (P14174 whole entry): T1 sequence (whole entry)

[6] = biological target: T1, Macrophage migration inhibitory factor (Homo sapiens); test: Inhibition of recombinant MIF (unknown origin)-induced mouse RAW264.7 cell chemotactic migration at 20 uM preincubated for 30 mins followed by macrophage addition measured every 15 mins for 4 hrs relative to control
Summary of the method: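 Recombinant MIF with or without compound placed in the lower chamber of a CIM-16 plate 30 min before RAW 264.7 cells (20,000/well, serum-free medium) added to the upper chamber. Impedance-based migration on xCELLigence RTCA-DP read every 15 min for 4 h. Heat-inactivated MIF as negative control; % of MIF-alone migration; mean ± SD, n = 3.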

Row | inhibition [3] | inhibition [4] | IC50 [5] [µM] | Compound | further results
1 | 59% | Dose-dependent effect |  | COc1ccc(C(=O)O)cc1NC(=S)NC(=O)c1cc2ccccc2o1 | inhibition [1]: 131%; inhibition (RAW264.7): Active; inhibition [2]: 131%
2 |  |  | 74.5 | O=C(Nc1ccccc1C(=O)O)c1cc(S(=O)(=O)Nc2ccc(F)cc2)ccc1Cl | 
3 |  |  | 22.6 | COc1cc(-c2nc3sc4c(c3c(=O)[nH]2)CCCC4)cc(Br)c1OCC(=O)O | 
4 |  |  | 45.5 | COc1ccc(-c2cc(C)nc(SCc3cccc(C(=O)O)c3)n2)cc1 | 
5 |  |  | 25.8 | COc1ccc2c3c(c(=O)oc2c1OCC(=O)O)CCCC3 | 
6 | 43% | Dose-dependent effect |  | O=C(O)c1cccc(NC(=S)NC(=O)c2ccc(-c3ccccc3)cc2)c1 | inhibition [6]: 52%; inhibition (RAW264.7): Active
7 |  |  | 23.1 | Cc1c(CCC(=O)O)c(=O)oc2cc(OCc3ccccc3Br)ccc12 | 
8 | Active | Dose-dependent effect |  | COC(=O)C[C@H]1CC(c2ccc(O)cc2)=NO1 | inhibition [1]: 128%; fold change (FC) [6]: 2.2; inhibition [2]: 128%
9 |  |  | 102 | O=C(O)CCC(=O)Nc1nc(-c2cc3ccccc3oc2=O)cs1 | 
10 | 55% | Dose-dependent effect |  | COc1cc(-c2nc3ccccc3s2)cc(Br)c1OCC(=O)O | inhibition [6]: 83%; inhibition (RAW264.7): Active
11 |  |  | 85.6 | O=C(O)C[C@@H](Cc1ccccc1)c1ccco1 | 
